Measured values as given in ChEMBL document CHEMBL1133004, “3-Alkylamino-4H-pyrido[2,3-e]-1,2,4-thiadiazine 1,1-dioxides structurally related to diazoxide and pinacidil as potassium channel openers acting on vascular smooth muscle cells: design, synthesis, and pharmacological evaluation” (2000).

How the values were obtained:
Type in all cases: functional
Rattus norvegicus [1] = species: Rattus norvegicus; experiment: Concentration giving 50% relaxation of the 30 mM KCL-induced contraction of rat aorta rings; settings: read-out: ED50 (the source's name)
In short: (§1)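 Endothelium-denuded aortic rings (3-4 mm) from fed Wistar rats (250-300 g), held at 1 g tension in Krebs-bicarbonate at 37 °C under O2/CO2 (95/5), isometric recording. After 60 min equilibration, contracted with 30 or 80 mM KCl as specified. At plateau, drug was added cumulatively to maximal relaxation or 1 mM. Glibenclamide (1 or 10 µM) was present throughout where stated. ED50 was read graphically as 50% inhibition of the KCl plateau.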

Rattus norvegicus [2] = species: Rattus norvegicus; experiment: Effect on Oxytocin-Induced contractions of rat uterus at 50 uM
In short: (§2)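 Uterine horns from fed Wistar rats (150-200 g) primed the day before with im diethylstilboestrol dipropionate (0.1 mL/100 g of 1 mg/mL oily solution). Horns were superfused with Tyrode at 37 °C under O2/CO2 (95/5). 20 mU oxytocin was injected at 10-min intervals until contractions (AUC) were constant, then repeated ≥3 times per drug concentration. Response is given as % of the drug-free oxytocin contraction.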

Rattus norvegicus [3] = species: Rattus norvegicus; experiment: Effect on Insulin secretion from rat pancreatic islets (RIS) in the presence of 16.7 mM glucose at 10 uM
In short: (§3)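 Collagenase-isolated islets from fed Wistar rats (180-220 g), in groups of 10. Preincubated 30 min at 37 °C in bicarbonate salt medium with 2.8 mM glucose and 0.5% albumin under O2/CO2. Then incubated 90 min at 37 °C with 16.7 mM glucose plus drug. Insulin was measured by radioimmunoassay against a rat insulin standard and reported as % residual release.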

Rattus norvegicus [4] = species: Rattus norvegicus; experiment: Effect on Oxytocin-Induced contractions of rat uterus at 100 uM; in short: as §2
Cavia porcellus = species: Cavia porcellus; experiment: Inhibition of electrically stimulated contractions of guinea pig ileum segments.; settings: read-out: ED50 (the source's name)
In short: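 Ileum segments (4 cm, taken ≥10 cm from cecum) from adult guinea pigs (300-400 g), 1 g initial load, Krebs-bicarbonate at 37 °C, gassed 95% O2/5% CO2. Coaxial stimulation at 0.5-ms pulses, 0.1 Hz, 5-25 V, with isometric recording. Drug was added cumulatively to maximal effect and expressed as % of the 5-min pre-drug response. ED50 was assessed graphically.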

Rattus norvegicus [5] = species: Rattus norvegicus; experiment: Effect on Oxytocin-Induced contractions of rat uterus at 10 uM; in short: as §2
Rattus norvegicus [6] = species: Rattus norvegicus; experiment: Insulin secretion from rat pancreatic islets (RIS) in the presence of 16.7 mM glucose at 50 uM; in short: as §3
Rattus norvegicus [7] = species: Rattus norvegicus; experiment: Effect on contractile activity of 30 mM potassium-Depolarized rat aorta incubated in the presence of 1 uM Glibenclamide; settings: read-out: ED50 (the source's name); in short: as §1
Rattus norvegicus [8] = species: Rattus norvegicus; experiment: Effect on contractile activity of 30 mM potassium-Depolarized rat aorta incubated in the presence of 10 uM Glibenclamide; settings: read-out: ED50 (the source's name); in short: as §1
Rattus norvegicus [9] = species: Rattus norvegicus; experiment: Effect on contractile activity of 80 mM potassium-Depolarized rat aorta; settings: read-out: ED50 (the source's name); in short: as §1
Rattus norvegicus [10] = species: Rattus norvegicus; experiment: Compound is evaluated for the effect on Oxytocin-Induced contractions of rat uterus at 100 uM; in short: as §2
Rattus norvegicus [11] = species: Rattus norvegicus; experiment: Compound is evaluated for the effect on Oxytocin-Induced contractions of rat uterus at 10 uM; in short: as §2
Rattus norvegicus [12] = species: Rattus norvegicus; experiment: Compound is evaluated for the effect on Oxytocin-Induced contractions of rat uterus at 50 uM; in short: as §2
Rattus norvegicus [13] = species: Rattus norvegicus; experiment: Effect on contractile activity of 30 mM potassium-Depolarized rat aorta incubated in the absence of Glibenclamide; settings: read-out: ED50 (the source's name); in short: as §1
Rattus norvegicus [14] = species: Rattus norvegicus; experiment: Effect on Oxytocin-Induced contractions of rat uterus at concentrations 10 uM; in short: as §2
Rattus norvegicus [15] = species: Rattus norvegicus; experiment: Effect on Oxytocin-Induced contractions of rat uterus at concentrations 100 uM; in short: as §2
Rattus norvegicus [16] = species: Rattus norvegicus; experiment: Effect on Oxytocin-Induced contractions of rat uterus at concentrations 50 uM; in short: as §2

Structure (SMILES)	EC50 (Rattus norvegicus [1]) [µM]	EC50 (Cavia porcellus) [µM]	RIS (Rattus norvegicus [6]) [%]	further results
O=S1(=O)NC(NCC2CCCCC2)=Nc2ncc(Cl)cc21	38.2	17.4	57.7	Contraction (Rattus norvegicus [2]): 95.1%; RIS (Rattus norvegicus [3]): 76.8%; Contraction (Rattus norvegicus [4]): 90.4%; Contraction (Rattus norvegicus [5]): 96.3%
C[C@H](NC1=NS(=O)(=O)c2cccnc2N1)c1ccccc1	9.9	> 300	73.3	–
O=S1(=O)NC(NCc2ccccc2)=Nc2ncc(Cl)cc21	43.6	–	74.1	Contraction (Rattus norvegicus [2]): 98.9%; Contraction (Rattus norvegicus [4]): 71.9%; Contraction (Rattus norvegicus [5]): 108.2%
CCC(C)NC1=NS(=O)(=O)c2cccnc2N1 (stereo unspecified)	50.9	–	85.9	–
CC(C)C(C)NC1=NS(=O)(=O)c2cnccc2N1 (stereo unspecified)	154	> 300	7.1	RIS (Rattus norvegicus [3]): 26.8%
CC(NC1=NS(=O)(=O)c2cc(Cl)cnc2N1)C(C)(C)C (stereo unspecified)	2.3	> 300	41.5	EC50 (Rattus norvegicus [7]): 22.6 µM; EC50 (Rattus norvegicus [8]): 33.9 µM; EC50 (Rattus norvegicus [9]): 33 µM; Contraction (Rattus norvegicus [10]): 51%; Contraction (Rattus norvegicus [11]): 97.6%; Contraction (Rattus norvegicus [12]): 67.9%; EC50 (Rattus norvegicus [13]): 1.6 µM
CC(C)C(C)NC1=NS(=O)(=O)c2cccnc2N1 (stereo unspecified)	27.1	> 300	87.9	EC50 (Rattus norvegicus [9]): > 300 µM; EC50 (Rattus norvegicus [13]): 27.1 µM
CC(C)NC1=NS(=O)(=O)c2cccnc2N1	132	> 300	78.7	–
C[C@@H](NC1=NS(=O)(=O)c2cccnc2N1)c1ccccc1	65.2	> 300	71.6	–
C[C@@H](NC1=NS(=O)(=O)c2cccnc2N1)C1CCCCC1	29.2	> 300	79.9	–
O=S1(=O)N=C(NCC2CCCCC2)Nc2ncccc21	45.7	145	94.2	–
CCC(C)NC1=NS(=O)(=O)c2cc(Cl)cnc2N1 (stereo unspecified)	20	–	62.7	–
CC(C)NC1=NS(=O)(=O)c2cc(Cl)cnc2N1	14.6	> 300	74.4	–
C[C@H](NC1=NS(=O)(=O)c2cc(Cl)cnc2N1)C1CCCCC1	3.8	20.4	11.8	Contraction (Rattus norvegicus [2]): 71.4%; RIS (Rattus norvegicus [3]): 71.9%; Contraction (Rattus norvegicus [4]): 43.7%; Contraction (Rattus norvegicus [5]): 84.9%
C[C@H](NC1=NS(=O)(=O)c2cccnc2N1)C1CCCCC1	25.2	> 300	76.2	–
C[C@H](NC1=NS(=O)(=O)c2cc(Cl)cnc2N1)c1ccccc1	21.2	–	45.9	Contraction (Rattus norvegicus [2]): 79.3%; Contraction (Rattus norvegicus [4]): 41.1%; Contraction (Rattus norvegicus [5]): 91%
CC(NC1=NS(=O)(=O)c2cccnc2N1)C(C)(C)C (stereo unspecified)	7.5	> 300	98.9	EC50 (Rattus norvegicus [7]): 65.2 µM; EC50 (Rattus norvegicus [8]): 107 µM; EC50 (Rattus norvegicus [9]): > 300 µM; Contraction (Rattus norvegicus [14]): 93.8%; Contraction (Rattus norvegicus [15]): 57.5%; Contraction (Rattus norvegicus [16]): 68%; EC50 (Rattus norvegicus [13]): 10.1 µM
C[C@@H](NC1=NS(=O)(=O)c2cc(Cl)cnc2N1)c1ccccc1	38.8	–	52.3	Contraction (Rattus norvegicus [2]): 59.4%; Contraction (Rattus norvegicus [4]): 32.6%; Contraction (Rattus norvegicus [5]): 88.4%
CC(C)C(C)NC1=NS(=O)(=O)c2cc(Cl)cnc2N1 (stereo unspecified)	10.6	> 300	59.3	EC50 (Rattus norvegicus [7]): 34.1 µM; EC50 (Rattus norvegicus [8]): 45.1 µM; EC50 (Rattus norvegicus [9]): 49.3 µM; EC50 (Rattus norvegicus [13]): 8.2 µM
O=S1(=O)N=C(NCc2ccccc2)Nc2ncccc21	21.9	> 300	86.2	–
C[C@@H](NC1=NS(=O)(=O)c2cc(Cl)cnc2N1)C1CCCCC1	3.5	13.6	6.7	Contraction (Rattus norvegicus [2]): 50.9%; EC50 (Rattus norvegicus [7]): 5 µM; EC50 (Rattus norvegicus [8]): 8.6 µM; RIS (Rattus norvegicus [3]): 71.3%; EC50 (Rattus norvegicus [9]): 12.3 µM; Contraction (Rattus norvegicus [4]): 22.9%; Contraction (Rattus norvegicus [5]): 70.6%; EC50 (Rattus norvegicus [13]): 3.7 µM
CC1=NS(=O)(=O)c2cc(Cl)cnc2N1	> 300	–	87.4	–
CC1=Nc2ccc(Cl)cc2S(=O)(=O)N1 [DIAZOXIDE]	19.3	> 300	28.8	EC50 (Rattus norvegicus [7]): 85.8 µM; EC50 (Rattus norvegicus [8]): 163 µM; RIS (Rattus norvegicus [3]): 70%; EC50 (Rattus norvegicus [9]): > 300 µM; Contraction (Rattus norvegicus [10]): 67.7%; Contraction (Rattus norvegicus [11]): 93.8%; Contraction (Rattus norvegicus [12]): 76.3%; EC50 (Rattus norvegicus [13]): 19.5 µM
CC(Cc1ccc(O)cc1)NCC(O)c1cc(O)cc(O)c1 (stereo unspecified) [FENOTEROL]	–	–	–	Contraction (Rattus norvegicus [14]): 38.4%; Contraction (Rattus norvegicus [15]): 35.5%; Contraction (Rattus norvegicus [16]): 36.3%
CC(N/C(=N\C#N)Nc1ccncc1)C(C)(C)C (stereo unspecified) [PINACIDIL ANHYDROUS]	0.5	9.2	92.1	EC50 (Rattus norvegicus [7]): 10.4 µM; EC50 (Rattus norvegicus [8]): 42.5 µM; RIS (Rattus norvegicus [3]): 96%; EC50 (Rattus norvegicus [9]): 16 µM; Contraction (Rattus norvegicus [10]): 38.1%; Contraction (Rattus norvegicus [11]): 58.1%; Contraction (Rattus norvegicus [12]): 35.5%; EC50 (Rattus norvegicus [13]): 0.2 µM
